The target of assay [1] is Histone acetyltransferase KAT2B (Homo sapiens) (UniProt Q92831). In words: Inhibition of HAT PCAF relative to control. Also on record: scale not given: the % may be the effect or the level left. Put shortly:
(§1)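 Filter-binding HAT assay with PCAF, purified HeLa core histones and ³H-acetyl-CoA, run at increasing inhibitor concentrations. Activity compared with a DMSO solvent control.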

For assay [2], the target named is T1, Histone acetyltransferase p300 (Homo sapiens, UniProt Q09472). Kind of assay: Binding affinity to HAT p300 catalytic domain by isothermal titration calorimetry. Put shortly:
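ITC at 20 °C. Ligand at 30–35 μM injected into 3 μM p300 HAT domain in 20 mM Tris-HCl pH 7.5, 0.2 mM EDTA, 100 mM KCl. 35 injections, 2 min apart; the first 1 μL injection was discarded. Ligand-into-buffer and buffer-into-buffer blanks were subtracted, and data fitted to a one-set-of-sites model.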
On the technique in general: Isothermal titration calorimetry measures the heat released or taken up as one component is titrated into another.

In assay [3] the target is T1, Histone acetyltransferase p300. Kind of assay: Inhibition of HAT p300 catalytic domain assessed as drug-induced alteration of protein tertiary structure at 2.5 uM by Stern-Volmer plot. The arrangement: scale not given: the % may be the effect or the level left. Put shortly:
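p300 HAT domain (1.2 μM) preincubated 2 min at room temperature with 2.5 μM inhibitor in 20 mM Tris-HCl pH 7.5, 0.2 mM EDTA, 100 mM KCl. Acrylamide added stepwise; fluorescence read at 340 nm (excitation 295 nm) at 20 °C. Ksv taken from a Stern–Volmer plot and tryptophan accessibility from a modified Stern–Volmer plot.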

Assay [4] has the same target. Kind of assay: Binding affinity to HAT p300 catalytic domain by fluorometric titration. Put shortly:
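p300 HAT domain (aa 1284–1673, 6His, from E. coli BL21(DE3) co-expressing SirT2), 1.2 μM, titrated with ligand in 20 mM Tris-HCl pH 7.5, 0.2 mM EDTA, 100 mM KCl. Tryptophan emission read at 340 nm (excitation 295 nm). Kd obtained by nonlinear least-squares fit; ΔFmax taken from a double-reciprocal plot.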

Assay [5] shares this target. Kind of assay: Inhibition of HAT p300 catalytic domain activity expressed in Escherichia coli BL21 (DE3) co-transformed with human SirT2 by fluorography/autoradiography assay.
Assay [6] has the same target. In words: Inhibition of HAT p300 catalytic domain.
Assay [7] addresses Histone acetyltransferase KAT2B (Homo sapiens) (UniProt Q92831). In words: Inhibition of HAT PCAF up to 10 uM after 2 mins in absence of acetyl-CoA. Also on record: scale not given: the % may be the effect or the level left. Put shortly:
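PCAF preincubated with inhibitor at 10 μM without acetyl-CoA over a time course, then assayed for HAT activity on purified HeLa core histones in triplicate. Activity compared with a DMSO control.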

For assay [8] the target is unchanged. In words: Inhibition of HAT PCAF up to 40 uM relative to control. The arrangement: scale not given: the % may be the effect or the level left. Put shortly: as §1

SMILES strings stand for the structures.

T1 sequence (Q09472 whole entry, the tested form may be a part): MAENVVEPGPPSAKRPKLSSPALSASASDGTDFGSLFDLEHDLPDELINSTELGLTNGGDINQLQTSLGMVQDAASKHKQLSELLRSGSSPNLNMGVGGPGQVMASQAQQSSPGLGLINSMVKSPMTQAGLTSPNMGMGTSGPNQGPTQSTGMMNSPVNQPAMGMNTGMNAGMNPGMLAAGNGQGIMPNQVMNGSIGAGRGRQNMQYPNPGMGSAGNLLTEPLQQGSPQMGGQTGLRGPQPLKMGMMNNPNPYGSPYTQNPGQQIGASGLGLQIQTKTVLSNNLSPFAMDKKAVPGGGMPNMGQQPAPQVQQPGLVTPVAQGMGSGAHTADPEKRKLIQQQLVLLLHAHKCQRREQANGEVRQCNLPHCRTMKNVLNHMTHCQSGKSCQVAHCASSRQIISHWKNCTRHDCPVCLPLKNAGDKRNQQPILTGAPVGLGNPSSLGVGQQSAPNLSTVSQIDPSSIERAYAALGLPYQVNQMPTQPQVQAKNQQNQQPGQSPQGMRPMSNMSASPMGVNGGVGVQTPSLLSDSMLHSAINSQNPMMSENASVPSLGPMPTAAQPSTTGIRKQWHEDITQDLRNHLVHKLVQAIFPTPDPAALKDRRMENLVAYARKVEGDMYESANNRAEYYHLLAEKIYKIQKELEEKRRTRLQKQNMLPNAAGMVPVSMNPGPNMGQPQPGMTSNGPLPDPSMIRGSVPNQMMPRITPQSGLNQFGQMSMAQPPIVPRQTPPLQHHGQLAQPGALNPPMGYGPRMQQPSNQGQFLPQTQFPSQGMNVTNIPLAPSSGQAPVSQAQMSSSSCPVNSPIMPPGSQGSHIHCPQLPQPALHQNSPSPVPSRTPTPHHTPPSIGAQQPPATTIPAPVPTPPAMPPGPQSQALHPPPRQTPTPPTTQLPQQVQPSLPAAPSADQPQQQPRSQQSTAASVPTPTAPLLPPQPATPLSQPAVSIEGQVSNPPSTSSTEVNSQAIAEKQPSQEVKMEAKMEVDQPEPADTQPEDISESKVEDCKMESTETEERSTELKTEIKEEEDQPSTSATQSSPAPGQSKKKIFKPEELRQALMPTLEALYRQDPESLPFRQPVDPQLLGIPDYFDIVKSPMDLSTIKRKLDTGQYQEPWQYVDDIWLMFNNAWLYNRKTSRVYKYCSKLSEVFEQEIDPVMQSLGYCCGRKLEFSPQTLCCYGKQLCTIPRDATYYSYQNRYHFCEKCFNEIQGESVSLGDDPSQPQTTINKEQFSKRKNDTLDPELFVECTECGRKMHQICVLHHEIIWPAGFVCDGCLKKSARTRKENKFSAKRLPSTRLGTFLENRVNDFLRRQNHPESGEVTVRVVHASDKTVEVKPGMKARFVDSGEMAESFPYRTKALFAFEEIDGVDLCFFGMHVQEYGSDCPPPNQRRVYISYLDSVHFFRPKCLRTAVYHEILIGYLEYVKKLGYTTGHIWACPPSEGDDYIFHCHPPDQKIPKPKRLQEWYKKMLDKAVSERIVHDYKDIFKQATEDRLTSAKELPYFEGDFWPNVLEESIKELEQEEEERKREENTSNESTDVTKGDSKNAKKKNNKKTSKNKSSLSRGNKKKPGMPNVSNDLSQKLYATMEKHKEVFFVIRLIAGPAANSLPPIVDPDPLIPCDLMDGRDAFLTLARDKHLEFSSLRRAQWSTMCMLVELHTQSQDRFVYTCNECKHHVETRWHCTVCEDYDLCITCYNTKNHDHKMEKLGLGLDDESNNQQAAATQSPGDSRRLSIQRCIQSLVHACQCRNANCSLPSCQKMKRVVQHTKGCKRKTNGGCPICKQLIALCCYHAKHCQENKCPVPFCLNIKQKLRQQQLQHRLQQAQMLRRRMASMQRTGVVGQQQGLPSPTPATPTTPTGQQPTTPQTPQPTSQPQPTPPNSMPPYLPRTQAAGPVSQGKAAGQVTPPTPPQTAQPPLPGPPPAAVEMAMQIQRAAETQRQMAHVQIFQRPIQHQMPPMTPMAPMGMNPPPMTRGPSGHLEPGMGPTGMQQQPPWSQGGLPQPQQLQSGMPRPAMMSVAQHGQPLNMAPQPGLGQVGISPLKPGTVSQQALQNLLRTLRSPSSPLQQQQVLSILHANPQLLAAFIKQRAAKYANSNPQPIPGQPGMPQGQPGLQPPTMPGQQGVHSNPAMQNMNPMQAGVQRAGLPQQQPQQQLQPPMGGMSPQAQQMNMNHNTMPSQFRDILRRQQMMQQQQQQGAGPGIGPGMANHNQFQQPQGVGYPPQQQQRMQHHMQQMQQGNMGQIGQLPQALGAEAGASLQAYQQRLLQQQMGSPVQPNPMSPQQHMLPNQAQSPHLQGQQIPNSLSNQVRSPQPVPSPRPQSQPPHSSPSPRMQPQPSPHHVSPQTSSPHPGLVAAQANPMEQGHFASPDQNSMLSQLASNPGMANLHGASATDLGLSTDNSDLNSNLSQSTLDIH
Histone acetyltransferase KAT2B (Homo sapiens), sequence (Q92831 whole entry, looked up): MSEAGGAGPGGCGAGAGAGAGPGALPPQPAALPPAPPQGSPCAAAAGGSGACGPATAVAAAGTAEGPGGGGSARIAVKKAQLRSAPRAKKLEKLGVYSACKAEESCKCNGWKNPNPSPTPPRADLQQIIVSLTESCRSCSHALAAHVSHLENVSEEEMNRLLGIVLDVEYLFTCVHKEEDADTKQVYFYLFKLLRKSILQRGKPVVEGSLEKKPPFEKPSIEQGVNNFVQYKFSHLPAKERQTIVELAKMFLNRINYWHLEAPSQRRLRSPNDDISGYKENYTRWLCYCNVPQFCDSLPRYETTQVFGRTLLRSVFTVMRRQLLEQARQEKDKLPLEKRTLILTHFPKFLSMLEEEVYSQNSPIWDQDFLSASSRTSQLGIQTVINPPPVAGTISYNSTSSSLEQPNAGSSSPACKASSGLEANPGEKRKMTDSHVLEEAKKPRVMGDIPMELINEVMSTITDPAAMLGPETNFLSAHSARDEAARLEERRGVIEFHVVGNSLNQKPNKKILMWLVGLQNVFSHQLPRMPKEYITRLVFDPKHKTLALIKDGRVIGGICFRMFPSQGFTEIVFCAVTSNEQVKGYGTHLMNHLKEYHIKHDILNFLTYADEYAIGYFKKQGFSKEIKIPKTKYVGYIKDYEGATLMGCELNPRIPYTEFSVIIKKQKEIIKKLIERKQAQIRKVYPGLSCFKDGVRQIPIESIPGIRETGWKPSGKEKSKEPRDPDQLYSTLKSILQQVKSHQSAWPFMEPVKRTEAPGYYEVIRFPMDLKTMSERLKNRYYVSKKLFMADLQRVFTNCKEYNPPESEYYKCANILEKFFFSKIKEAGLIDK

As for `CC(C)=CC[C@H]1C[C@@]23C[C@@H](CC=C(C)C)C(C)(C)[C@@](CC=C(C)C)(C(=O)C(C(=O)c4ccc(O)c(O)c4)=C2OC1(C)C)C3=O` [CAMBOGIN], the figures for the Activity in assay [1], in assay [3] and in assay [5] were 50%, 75% and “Dose-dependent effect”, respectively. Moreover, the values for the Kd in assay [2] and in assay [4] were 5.9 µM and 1.1 µM, respectively. The Ki – broadly, a dissociation constant, usually derived from enzyme kinetics or from competition with a known ligand – in assay [6] amounted to 3.9 µM.
On to `C=C(C)[C@@H](CC=C(C)C)C[C@@]12C[C@@H](CC=C(C)C)C(C)(C)[C@@](CC=C(C)C)(C(=O)C(C(=O)c3ccc(O)c(O)c3)=C1O)C2=O` [GARCINOL], for which the Activity in assay [7] is 80%; in assay [8], 90%; in assay [3], 78%; in assay [5], “Dose-dependent effect”. Moreover, the figures for the dissociation constant Kd in assay [2] and in assay [4] were 6.6 µM and 1.8 µM, respectively. In assay [6], the Ki was determined as 4.9 µM.

Source of the values: ChEMBL document CHEMBL1139360, “Mechanism of p300 specific histone acetyltransferase inhibition by small molecules” (J Med Chem, 2009).
